In ChEMBL document CHEMBL3400013, “Synthesis and biological activity evaluation of hydrazone derivatives based on a Tröger's base skeleton” (Bioorg Med Chem, 2015):
The source made the active and inactive calls. No cut-off for these calls is given here.

How the values were obtained:
[1] = system: CCRF-CEM; assay: Induction of apoptosis in human CCRF-CEM cells assessed as apoptotic cells at 5 times IC50 after 24 hrs by propidium iodide staining-based flow cytometry; type: functional
Outline: (§1)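 Cells were then fixed in 70% ethanol, washed in hypotonic citrate buffer, treated with RNase (50 µg/mL) and stained with propidium iodide. Flow cytometry used a 488 nm laser. Apoptosis was scored as the percentage of particles with propidium content below G0/G1.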

[2] = system: CCRF-CEM; assay: Cell cycle arrest in human CCRF-CEM cells assessed as accumulation at G2/M phase at IC50 after 24 hrs by propidium iodide staining-based flow cytometry; type: functional; outline: as §1
[3] = Cytostatic activity against human CEM-DNR cells after 72 hrs by MTT assay; type: functional, cell-based
Outline: (§2)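 Cells were seeded at 25,000–30,000 per well and pre-incubated for 24 h at 37°C in 5% CO2. Four-fold compound dilutions were added in duplicate and incubated for 72 h. MTT was added for 1–4 h, and formazan was dissolved in 10% aq SDS (pH 5.5) overnight at 37°C. OD was read at 540 nm. IC50 came from dose-response curves, mean ± SD of eight independent experiments.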

[4] = system: CCRF-CEM; assay: Induction of apoptosis in human CCRF-CEM cells assessed as inhibition of DNA synthesis at IC50 after 24 hrs by propidium iodide/BrdU staining by flow cytometry; type: functional; design: scale not given: the % may be the effect or the level left
[5] = system: BJ; assay: Cytostatic activity against human BJ cells after 72 hrs by MTT assay; type: ADME, cell-based; outline: as §2
[6] = system: CCRF-CEM; assay: Induction of apoptosis in human CCRF-CEM cells assessed as mitotic cells at 5 times IC50 after 24 hrs by pH3Ser10+ labeling-based flow cytometry; type: functional
[7] = system: Staphylococcus aureus; assay: Antimicrobial activity against Staphylococcus aureus CCM 3953 up to 200 uM after 24 to 48 hrs by broth microdilution method; type: functional, organism-based
[8] = system: Nucleic Acid; assay: Binding affinity to DNA (unknown origin) assessed as DNA intercalation by UV-visible spectrophotometry; type: nucleic-acid assay
[9] = system: CCRF-CEM; assay: Cytostatic activity against human CCRF-CEM cells after 72 hrs by MTT assay; type: functional, cell-based; outline: as §2
[10] = Metal chelating activity of the compound assessed as formation of Ni2+ complex by UV-vis spectrometry; type: physicochemical
[11] = system: BJ; assay: Selectivity index, ratio of IC50 for human BJ cells to IC50 for human K562-TAX cells; type: functional
[12] = system: Pseudomonas aeruginosa; assay: Antimicrobial activity against Pseudomonas aeruginosa CCM 395 up to 200 uM after 24 to 48 hrs by broth microdilution method; type: functional, organism-based
[13] = system: A549; assay: Selectivity index, ratio of IC50 for human BJ cells to IC50 for human A549 cells; type: functional
[14] = Cytostatic activity against human p53-/- HCT116 cells after 72 hrs by MTT assay; type: functional, cell-based; details: HCT-116, 72 h; outline: as §2
[15] = system: BJ; assay: Selectivity index, ratio of IC50 for human BJ cells to IC50 for human p53-/- HCT116 cells; type: functional
[16] = system: Escherichia coli; assay: Antimicrobial activity against multidrug-resistant Escherichia coli C/16702 up to 200 uM after 24 to 48 hrs by broth microdilution method; type: functional, organism-based
[17] = system: Nucleic Acid; assay: Binding affinity to DNA (unknown origin) assessed as DNA intercalation by UV-visible spectrophotometry in presence of Cu2+; type: nucleic-acid assay
[18] = system: CCRF-CEM; assay: Induction of apoptosis in human CCRF-CEM cells assessed as mitotic cells at IC50 after 24 hrs by pH3Ser10+ labeling-based flow cytometry; type: functional
[19] = Cytostatic activity against human K562-TAX cells after 72 hrs by MTT assay; type: functional, cell-based; outline: as §2
[20] = system: BJ; assay: Selectivity index, ratio of IC50 for human BJ cells to IC50 for human K562 cells; type: functional
[21] = system: BJ; assay: Selectivity index, ratio of IC50 for human BJ cells to IC50 for human CCRF-CEM cells; type: functional; details: pooled result: one value given for 2 cell lines, strains, targets or settings
[22] = system: Candida tropicalis; assay: Antifungal activity against Candida tropicalis up to 200 uM after 24 to 48 hrs by broth microdilution method; type: functional, organism-based
[23] = Metal chelating activity of the compound assessed as formation of Cr3+ complex by UV-vis spectrometry; type: physicochemical
[24] = system: K562; assay: Selectivity index, ratio of IC50 for human MRC5 cells to IC50 for human K562 cells; type: functional
[25] = system: HCT-116; assay: Selectivity index, ratio of IC50 for human MRC5 cells to IC50 for human HCT116 cells; type: functional
[26] = system: Nucleic Acid; assay: Binding affinity to DNA (unknown origin) assessed as DNA intercalation by UV-visible spectrophotometry in presence of Ni2+; type: nucleic-acid assay
[27] = system: CCRF-CEM; assay: Cell cycle arrest in human CCRF-CEM cells assessed as accumulation at S phase at IC50 after 24 hrs by propidium iodide staining-based flow cytometry; type: functional; outline: as §1
[28] = system: MRC5; assay: Selectivity index, ratio of IC50 for human MRC5 cells to IC50 for human K562-TAX cells; type: functional
[29] = Metal chelating activity of the compound assessed as formation of Mg2+ complex by UV-vis spectrometry; type: physicochemical
[30] = system: A549; assay: Cytostatic activity against human A549 cells after 72 hrs by MTT assay; type: functional, cell-based; details: A549, 72 h; outline: as §2
[31] = system: CCRF-CEM; assay: Induction of apoptosis in human CCRF-CEM cells assessed as inhibition of RNA synthesis at 5 times IC50 after 24 hrs by propidium iodide/BrU staining by flow cytometry; type: functional; design: scale not given: the % may be the effect or the level left
[32] = system: Nucleic Acid; assay: Binding affinity to DNA (unknown origin) assessed as DNA intercalation by UV-visible spectrophotometry in presence of Co2+; type: nucleic-acid assay
[33] = system: CCRF-CEM; assay: Induction of apoptosis in human CCRF-CEM cells assessed as inhibition of DNA synthesis at 5 times IC50 after 24 hrs by propidium iodide/BrdU staining by flow cytometry; type: functional; design: scale not given: the % may be the effect or the level left
[34] = system: CCRF-CEM; assay: Induction of apoptosis in human CCRF-CEM cells assessed as inhibition of RNA synthesis at IC50 after 24 hrs by propidium iodide/BrU staining by flow cytometry; type: functional; design: scale not given: the % may be the effect or the level left
[35] = system: MRC5; assay: Cytostatic activity against human MRC5 cells after 72 hrs by MTT assay; type: ADME, cell-based; details: MRC5, 72 h; outline: as §2
[36] = system: Staphylococcus aureus; assay: Antimicrobial activity against methicillin-resistant Staphylococcus aureus MRSA 4591 up to 200 uM after 24 to 48 hrs by broth microdilution method; type: functional, organism-based
[37] = system: BJ; assay: Selectivity index, ratio of IC50 for human BJ cells to IC50 for human CEM-DNR cells; type: functional
[38] = system: CCRF-CEM; assay: Cell cycle arrest in human CCRF-CEM cells assessed as accumulation at G2/M phase at 5 times IC50 after 24 hrs by propidium iodide staining-based flow cytometry; type: functional; outline: as §1
[39] = system: Enterococcus faecalis; assay: Antimicrobial activity against Enterococcus faecalis CCM 4224 up to 200 uM after 24 to 48 hrs by broth microdilution method; type: functional, organism-based
[40] = system: CEM-DNR; assay: Selectivity index, ratio of IC50 for human MRC5 cells to IC50 for human CEM-DNR cells; type: functional
[41] = system: HCT-116; assay: Selectivity index, ratio of IC50 for human MRC5 cells to IC50 for human p53-/- HCT116 cells; type: functional
[42] = system: Candida parapsilosis; assay: Antifungal activity against Candida parapsilosis up to 200 uM after 24 to 48 hrs by broth microdilution method; type: functional, organism-based
[43] = system: Escherichia coli; assay: Antimicrobial activity against Escherichia coli CCM 3954 up to 200 uM after 24 to 48 hrs by broth microdilution method; type: functional, organism-based

SMILES: Cc1ccc(O)c(/C=N/NC(=O)c2ccc3c4c(ccc3c2)N2Cc3c(ccc5cc(C(=O)N/N=C/c6cc(C)ccc6O)ccc35)N(C4)C2)c1
- Activity [1]: 54.07%
- Activity [2]: 14.65%
- IC50 [3]: 5.36 µM
- Activity [4]: 38.67%
- IC50 [5]: 0.69 µM
- Activity [6]: 0.22%
- Activity [7]: inactive
- Activity [8]: inactive
- IC50 [9]: 0.58 µM
- Activity [10]: Active
- Ratio IC50 [11]: 0.4
- Activity [12]: inactive
- Ratio IC50 [13]: 0.9
- IC50 [14]: 0.45 µM
- Ratio IC50 [15]: 1.1
- Activity [16]: inactive
- Activity [17]: Active
- Activity [18]: 1.04%
- IC50 [19]: 1.14 µM
- Ratio IC50 [20]: 0.5
- Ratio IC50 [21]: 0.8
- Activity [22]: inactive
- Activity [23]: Not Active
- Ratio IC50 [24]: 0.5
- Ratio IC50 [25]: 0.8
- Activity [26]: Active
- Activity [27]: 44.83%
- Ratio IC50 [28]: 0.4
- Activity [29]: Not Active
- IC50 [30]: 0.54 µM
- Activity [31]: 26.44%
- Activity [32]: Active
- Activity [33]: 5.17%
- Activity [34]: 33.57%
- IC50 [35]: 0.27 µM
- Activity [36]: inactive
- Ratio IC50 [37]: 0.1
- Activity [38]: 14.79%
- Activity [39]: inactive
- Ratio IC50 [40]: 0.1
- Ratio IC50 [41]: 1.1
- Activity [42]: inactive
- Activity [43]: inactive

SMILES: O=C(N/N=C/c1cc(F)ccc1O)c1ccc2c3c(ccc2c1)N1Cc2c(ccc4cc(C(=O)N/N=C/c5cc(F)ccc5O)ccc24)N(C3)C1
- Activity [1]: 58.01%
- Activity [2]: 13.05%
- IC50 [3]: 4.25 µM
- Activity [4]: 13.69%
- IC50 [5]: 54.1 µM
- Activity [6]: 0.15%
- Activity [7]: inactive
- Activity [8]: inactive
- IC50 [9]: 1.58 µM
- Activity [10]: Active
- Ratio IC50 [11]: 17.6
- Activity [12]: inactive
- Ratio IC50 [13]: 33.6
- IC50 [14]: 0.81 µM
- Ratio IC50 [15]: 51
- Activity [16]: inactive
- Activity [17]: Active
- Activity [18]: 0.3%
- IC50 [19]: 2.36 µM
- Ratio IC50 [20]: 18.1
- Ratio IC50 [21]: 26.3
- Activity [22]: inactive
- Activity [23]: Not Active
- Ratio IC50 [24]: 18.1
- Ratio IC50 [25]: 64.9
- Activity [26]: Active
- Activity [27]: 55.45%
- Ratio IC50 [28]: 17.6
- Activity [29]: Not Active
- IC50 [30]: 1.24 µM
- Activity [31]: 4.37%
- Activity [32]: Active
- Activity [33]: 1.54%
- Activity [34]: 63.13%
- IC50 [35]: 29 µM
- Activity [36]: inactive
- Ratio IC50 [37]: 9.8
- Activity [38]: 16.49%
- Activity [39]: inactive
- Ratio IC50 [40]: 9.8
- Ratio IC50 [41]: 51
- Activity [42]: inactive
- Activity [43]: inactive
